This is an account of results in ChEMBL document CHEMBL3351472, “Synthesis and Biological Activity of 25-Hydroxy-2-methylene-vitamin D3 analogues monohydroxylated in the A-ring” (J Med Chem, 2014).

Experiment [1] deals with T1, Vitamin D3 receptor (Rattus norvegicus) (UniProt P13053).
T1 sequence (whole entry): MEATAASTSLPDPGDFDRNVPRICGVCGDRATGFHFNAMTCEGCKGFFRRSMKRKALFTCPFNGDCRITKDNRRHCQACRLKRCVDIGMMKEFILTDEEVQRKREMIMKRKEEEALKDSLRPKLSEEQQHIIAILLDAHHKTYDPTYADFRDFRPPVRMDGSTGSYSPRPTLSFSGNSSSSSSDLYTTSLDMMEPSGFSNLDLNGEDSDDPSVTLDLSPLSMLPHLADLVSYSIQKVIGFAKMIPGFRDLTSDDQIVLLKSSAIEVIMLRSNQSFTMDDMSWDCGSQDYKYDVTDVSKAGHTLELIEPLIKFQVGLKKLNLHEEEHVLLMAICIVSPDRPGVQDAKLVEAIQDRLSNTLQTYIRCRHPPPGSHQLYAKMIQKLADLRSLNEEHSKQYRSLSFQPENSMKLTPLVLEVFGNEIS
The experiment can be described thus: Ratio of 1alpha,25-(OH)2D3 Ki to compound Ki for full-length recombinant rat vitamin D receptor after 30 mins by liquid scintillation counting. Summed up: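 Competitive binding to VDR was run against radiolabeled 1α,25-(OH)₂D₃ at 1 nM. […] Duplicate determinations were made on two separate occasions. Each value is the mean of the 1α,25-(OH)₂D₃ Ki divided by the analogue Ki.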

In a further experiment the test system is HL-60. The experiment in a line: Ratio of 1alpha,25-(OH)2D3 ED50 to compound ED50 for induction of human HL60 cell differentiation by nitro blue tetrazolium reduction assay. It is filed as functional. Summed up: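 HL-60 promyelocytes were scored for maturation to monocytes as the percentage of cells reducing nitro blue tetrazolium. ED₅₀, the concentration giving 50% maturation, was taken from dose−response curves. The experiment was run in duplicate twice. Each value is the mean of the 1α,25-(OH)₂D₃ ED₅₀ divided by the analogue ED₅₀.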

The target of experiment [2] is T1, Vitamin D3 receptor (Rattus norvegicus). The experiment in a line: Ratio of 1alpha,25-(OH)2D3 ED50 to compound ED50 for VDR-mediated 24-hydroxylase gene expression in rat ROS 17/2.8 cells after 16 hrs by luciferase reporter assay. The class given is cell-based. Summed up: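 Rat osteosarcoma cells stably transfected with a 24-hydroxylase gene reporter plasmid were used as a transcription assay. ED₅₀ is the concentration raising luciferase activity by 50%, taken from dose−response curves. Each value is the ratio of the 1α,25-(OH)₂D₃ ED₅₀ to the analogue ED₅₀.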
Background: A reporter such as luciferase makes a cellular process visible.

The subject of experiment [3] is Rattus norvegicus. The experiment can be described thus: Effect on bone calcium mobilization in weanling Sprague-Dawley rat assessed as serum calcium level at 87 pmol/day, ip administered as 4 consecutive daily doses measured 24 hrs after last dose (reference value: 4.2 to 4.9 mg/dL). It is filed as functional.
Experiment [4] concerns Rattus norvegicus. The experiment can be described thus: Effect on bone calcium mobilization in weanling Sprague-Dawley rat assessed as serum calcium level at 780 pmol/day, ip administered as 4 consecutive daily doses measured 24 hrs after last dose (reference value: 4.2 to 4.9 mg/dL). The class given is functional.
In experiment [5] the test system is Rattus norvegicus. The experiment can be described thus: Effect on bone calcium mobilization in weanling Sprague-Dawley rat assessed as serum calcium level at 32 pmol/day, ip administered as 4 consecutive daily doses measured 24 hrs after last dose (reference value: 4.2 to 4.9 mg/dL). The class given is functional.
Experiment [6] concerns Rattus norvegicus. The experiment in a line: Effect on intestinal calcium transport in weanling Sprague-Dawley rat assessed as increase in ratio of serosal to mucosal calcium level at 780 pmol/day, ip administered as 4 consecutive daily doses measured 24 hrs after last dose. It is filed as functional.
In experiment [7] the test system is Rattus norvegicus. The experiment in a line: Effect on intestinal calcium transport in weanling Sprague-Dawley rat assessed as increase in ratio of serosal to mucosal calcium level at 87 pmol/day, ip administered as 4 consecutive daily doses measured 24 hrs after last dose. The class given is functional.
Experiment [8] has as its system Rattus norvegicus. The experiment in a line: Effect on intestinal calcium transport in weanling Sprague-Dawley rat assessed as increase in ratio of serosal to mucosal calcium level at 32 pmol/day, ip administered as 4 consecutive daily doses measured 24 hrs after last dose. The class given is functional.
Experiment [9] has as its system Rattus norvegicus. The experiment in a line: Effect on bone calcium mobilization in weanling Sprague-Dawley rat assessed as serum calcium level at 7020 pmol/day, ip administered as 4 consecutive daily doses measured 24 hrs after last dose (reference value: 4.2 to 4.9 mg/dL). It is filed as functional.
The test system of experiment [10] is Rattus norvegicus. The experiment in a line: Effect on intestinal calcium transport in weanling Sprague-Dawley rat assessed as increase in ratio of serosal to mucosal calcium level at 7020 pmol/day, ip administered as 4 consecutive daily doses measured 24 hrs after last dose. It is filed as functional.
Experiment [11] has as its system Rattus norvegicus. The experiment can be described thus: Effect on intestinal calcium transport in weanling Sprague-Dawley rat assessed as increase in ratio of serosal to mucosal calcium level at 35100 pmol/day, ip administered as 4 consecutive daily doses measured 24 hrs after last dose. The class given is functional.
Experiment [12] relates to Rattus norvegicus. The experiment can be described thus: Effect on bone calcium mobilization in weanling Sprague-Dawley rat assessed as serum calcium level at 35100 pmol/day, ip administered as 4 consecutive daily doses measured 24 hrs after last dose (reference value: 4.2 to 4.9 mg/dL). It is filed as functional.

As to `C=C1CC/C(=C/C=C2\CCC[C@]3(C)[C@@H]([C@H](C)CCCC(C)(C)O)CC[C@@H]23)C[C@H]1O`, in [1], the Ratio Ki stood at 0.2. For the same compound, the “Ratio ED50” value in the experiment with HL-60 turned out to be 2.2; in [2], 0.7.
In the case of `C=C1CC/C(=C\C=C2/CCC[C@]3(C)[C@@H]([C@@H](C)CCCC(C)(C)O)CC[C@@H]23)C[C@H]1O`, in [1], the Ratio Ki is 0.1. The “Ratio ED50” value (in the experiment with HL-60; in [2]) was 0.07 each time.
In the case of `C=C1CC/C(=C/C=C2\CCC[C@]3(C)[C@@H]([C@@H](C)CCCC(C)(C)O)CC[C@@H]23)C[C@H]1O`, the Ratio Ki in [1] stood at 0.5. Moreover, the “Ratio ED50” value came to 2.5 in the experiment with HL-60 and 2 in experiment [2].
The like results for `C=C1[C@H](O)CC(=C/C=C2\CCC[C@]3(C)[C@@H]([C@@H](C)CCCC(C)(C)O)CC[C@@H]23)C[C@H]1O` [DP001] were, in that order, 1, 25 and 29.
Consider `C=C1CC(=C)[C@H](O)C/C1=C/C=C1\CCC[C@]2(C)[C@@H]([C@@H](C)CCCC(C)(C)O)CC[C@@H]12`, for which the Ratio Ki in [1] came to 0.33. The “Ratio ED50” value with HL-60 came to 0.22; in experiment [2], 0.2. For the same compound, the Activity was 4.8 mg/dL in the experiment on Rattus norvegicus [3], 7.5 mg/dL with Rattus norvegicus [4] and 4.3 mg/dL in the experiment with Rattus norvegicus [5]. Moreover, the Ratio in the experiment on Rattus norvegicus [6] worked out at 14.3; with Rattus norvegicus [7], 9.8; in the experiment on Rattus norvegicus [8], 9.
On to `C=C1CC[C@H](O)C/C1=C/C=C1\CCC[C@]2(C)[C@@H]([C@H](C)CCCC(C)(C)O)CC[C@@H]12` [CALCIFEDIOL ANHYDROUS], for which, in experiment [1], the Ratio Ki worked out at 0.01. Further, the “Ratio ED50” value (with HL-60; in experiment [2]) was 0.001 each time.
In the case of `C=C1/C(=C\C=C2/CCC[C@]3(C)[C@@H]([C@H](C)CCCC(C)(C)O)CC[C@@H]23)C[C@@H](O)C[C@@H]1O` [CALCITRIOL], the Activity in the experiment on Rattus norvegicus [3] was 5 mg/dL; in the experiment on Rattus norvegicus [4], 7.5 mg/dL.
As to `C=C1CC/C(=C\C=C2/CCC[C@]3(C)[C@@H]([C@H](C)CCCC(C)(C)O)CC[C@@H]23)C[C@H]1O`, in [1], the Ratio Ki is 0.02. Further, the “Ratio ED50” value in the experiment on HL-60 turned out to be 0.01; in [2], 0.001.
Take `C=C1CC/C(=C/C=C2\CCC[C@]3(C)[C@@H]([C@@H](C)CCCC(C)(C)O)CC[C@@H]23)C(=C)[C@H]1O`: the Ratio Ki in experiment [1] was determined as 0.33. Besides, the “Ratio ED50” value came out at 4 in the experiment with HL-60 and 1 in experiment [2]. Also, the Activity in the experiment with Rattus norvegicus [3] amounted to 4.9 mg/dL; with Rattus norvegicus [4], 9.7 mg/dL; in the experiment with Rattus norvegicus [5], 4.8 mg/dL. Further, the results for the Ratio in the experiment with Rattus norvegicus [6], with Rattus norvegicus [7] and in the experiment on Rattus norvegicus [8] were 12.6, 10.2 and 7.9, respectively.
In the case of `C=C1CC(=C)[C@H](O)C/C1=C/C=C1\CCC[C@]2(C)[C@@H]([C@H](C)CCCC(C)(C)O)CC[C@@H]12`, the Ratio Ki in experiment [1] is 0.05. The “Ratio ED50” value with HL-60 was found to be 0.005; in [2], 0.0005. The Activity amounted to 4.4 mg/dL with Rattus norvegicus [3], 5.4 mg/dL with Rattus norvegicus [4] and 8.2 mg/dL with Rattus norvegicus [9]. For the same compound, the Ratio in the experiment on Rattus norvegicus [6] turned out to be 9.4; with Rattus norvegicus [7] it was 5.7; in the experiment with Rattus norvegicus [10], 10.2; with Rattus norvegicus [11], 9.7.
With `C=C1CC/C(=C/C=C2\CCC[C@]3(C)[C@@H]([C@H](C)CCCC(C)(C)O)CC[C@@H]23)C(=C)[C@H]1O`, the Ratio Ki in experiment [1] was found to be 0.25. The results for the “Ratio ED50” value (in the experiment with HL-60; in experiment [2]) were 2 and 1, respectively. In addition, the Activity in the experiment on Rattus norvegicus [3] is 4.5 mg/dL; in the experiment on Rattus norvegicus [4], 5.9 mg/dL; with Rattus norvegicus [9], 8.8 mg/dL; with Rattus norvegicus [12] it was 8.2 mg/dL. The Ratio with Rattus norvegicus [6] amounted to 11.8; in the experiment with Rattus norvegicus [7], 8.5; with Rattus norvegicus [10], 9.8; with Rattus norvegicus [11], 11.3.
